Measured values from the array DNA melting data of Ke et al. (doi:10.1101/2024.01.08.574731).

Columns and labels:
[1] = folding enthalpy; higher = less favourable; fluorescence melt of hairpins on a sequencing array, two-state fit; conditions: sodium 0.088 M
How it was run: (§1)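 To match UV melts, fitted temperatures were raised by 9.35 °C. These fits were bootstrapped two-state models that gave melting temperature and folding enthalpy, combined by inverse variance over four replicates. The input was normalised Cy3 fluorescence of library hairpins with annealed Cy3 and quencher oligos on a sequenced MiSeq flow cell, imaged in 50 mM Na-HEPES pH 8.0, 25 mM NaCl in 2.5 °C steps up to 60 °C.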

[2] = melting temperature; fluorescence melt of hairpins on a sequencing array, two-state fit, raised by 9.35 °C to match UV melts; conditions: sodium 0.088 M
How it was run: as §1

Sequence	folding enthalpy [1]	Tm [2]
GGACCTGAAAAGGTCC ((((((....))))))	-34.4 kcal/mol	68.2 °C
GGACGACGAAAGTCCTCC (((.(((....))).)))	-19.4 kcal/mol	45.4 °C
GGACGAGGAAACTCATCC (((.(((....))).)))	-27.4 kcal/mol	36.7 °C
GGACGAGGAAACTCGCCC ((.((((....)))).))	-23.3 kcal/mol	51.7 °C
GGACGCACGAAAGTGTCC (((..(((....))))))	-21.4 kcal/mol	47 °C
GGACGCCGAAAGGCTCC (((.(((....))))))	-19.7 kcal/mol	54.3 °C
GGACGCCGAAAGGCTTCC (((.(((....))).)))	-23.4 kcal/mol	53.8 °C
GGACGCGAAAGCGGATCC ((((((....)))..)))	-12.3 kcal/mol	47.5 °C
GGACGCGAAAGCGGCTCC ((((((....)))..)))	-8.87 kcal/mol	58 °C
GGACGGAAACGTCC (((((....)))))	-31.9 kcal/mol	66.4 °C
GGACGGACGAAAGTCTCC (((..(((....))))))	-13.2 kcal/mol	30.5 °C
GGACGGGGAAACCCATCC (((.(((....))).)))	-27.6 kcal/mol	41.7 °C
GGACGGGGAAACCCGTTC (.(((((....))))).)	-21.4 kcal/mol	56.1 °C
GGACGTCGAAAGACTCC (((.(((....))))))	-23.8 kcal/mol	51.2 °C
GGACGTGGAAACGCGTCC (((((.(....).)))))	-45.2 kcal/mol	61.9 °C
GGACGTGGAAACGTGTCC ((((..(....)..))))	-19.9 kcal/mol	44.3 °C
GGACTAGGAAACTGGTCC ((((.((....)).))))	-41.6 kcal/mol	50.9 °C
GGACTCCCGAAAGGGTCC (((..(((....))))))	-16.8 kcal/mol	45.3 °C
GGACTCCGAAAGGATTCC (((.(((....))).)))	-30.2 kcal/mol	47 °C
GGACTCGAAAGAGAATCC ((((((....)))..)))	-12.6 kcal/mol	28.8 °C
GGACTCGAAAGAGCTCC ((((((....))).)))	-26 kcal/mol	45 °C
GGACTCGAAAGAGGGTCC ((((((....)))..)))	-21 kcal/mol	43.9 °C
GGACTCGAAAGAGTGTCC ((((((....)))..)))	-16.9 kcal/mol	40.7 °C

Sequence	folding enthalpy [1]	Tm [2]
GGACTCGGAAACGAGCCC ((.((((....)))).))	-34.7 kcal/mol	53.5 °C
GGACTCTCGAAAGAGTCC (((..(((....))))))	-42.7 kcal/mol	60.9 °C
GGACTGCGAAAGCACTCC (((.(((....))).)))	-8.91 kcal/mol	38.9 °C
GGACTTCCGAAAGGATCC (((..(((....))))))	-12.7 kcal/mol	29.1 °C
GGACTTGGAAACAGGTCC ((((.((....)).))))	-46.5 kcal/mol	49.4 °C
GGAGAACGAAAGTTATCC (((.(((....))).)))	-37.2 kcal/mol	51.6 °C
GGAGAACGAAAGTTTTCC (((.(((....))).)))	-29.2 kcal/mol	47.4 °C
GGAGAAGCGAAAGCTTCC (((..(((....))))))	-9.26 kcal/mol	42.7 °C
GGAGAAGGAAACTTCTCC (((((((....)))))))	-43.1 kcal/mol	57.7 °C
GGAGAAGGAAACTTCTTC (.(((((....))))).)	-23.1 kcal/mol	36.7 °C
GGAGACACGAAAGTGTCC (((..(((....))))))	-8.97 kcal/mol	44.1 °C
GGAGACCCGAAAGGGTCC (((..(((....))))))	-7.91 kcal/mol	47.6 °C
GGAGACCGAAAGGTATCC (((.(((....))).)))	-41.4 kcal/mol	61.4 °C
GGAGACGAAAGTCAATCC ((((((....)))..)))	-15.1 kcal/mol	31 °C
GGAGACGAAAGTCACTCC ((((((....)))..)))	-13.3 kcal/mol	37.6 °C
GGAGACGAAAGTCATTCC ((((((....)))..)))	-12 kcal/mol	29.6 °C
GGAGACGAAAGTCGATCC ((((((....)))..)))	-13 kcal/mol	44 °C
GGAGACGCGAAAGCGTCC (((..(((....))))))	-7.09 kcal/mol	45.3 °C
GGAGACGGAAACGCCTCC ((((.((....)).))))	-48.4 kcal/mol	51.4 °C
GGAGACGGAAACGTCTTC (.(((((....))))).)	-17.4 kcal/mol	50.7 °C
GGAGATACGAAAGTATCC (((..(((....))))))	-12.7 kcal/mol	40.9 °C
GGAGATCCGAAAGGATCC (((..(((....))))))	-9.31 kcal/mol	42 °C
GGAGATCGAAAGATGTCC (((.(((....))).)))	-29.5 kcal/mol	50.4 °C

Sequence	folding enthalpy [1]	Tm [2]
GGAGCACGAAAGTGATCC (((.(((....))).)))	-38.3 kcal/mol	66.2 °C
GGAGCACGAAAGTGTCC (((.(((....))))))	-16.4 kcal/mol	48.5 °C
GGAGCAGGAAACTGCTTC (.(((((....))))).)	-26.4 kcal/mol	51.7 °C
GGAGCAGGAAACTGTTCC (((.(((....))).)))	-29.5 kcal/mol	48 °C
GGAGCCGAAAGGCAATCC ((((((....)))..)))	-11.2 kcal/mol	38 °C
GGAGCCGAAAGGCACTCC ((((((....)))..)))	-11.1 kcal/mol	39.9 °C
GGAGCCGAAAGGCAGTCC ((((((....)))..)))	-13.2 kcal/mol	36.1 °C
GGAGCCGAAAGGCGATCC ((((((....)))..)))	-9.49 kcal/mol	51.6 °C
GGAGCCGAAAGGCGTTCC ((((((....)))..)))	-10.1 kcal/mol	40 °C
GGAGCGGGAAACCGCTTC (.(((((....))))).)	-16.6 kcal/mol	58.2 °C
GGAGCTCGAAAGAGTTCC (((.(((....))).)))	-42.9 kcal/mol	57.4 °C
GGAGCTGGAAACGGCTCC (((((.(....).)))))	-48.2 kcal/mol	59.9 °C
GGAGGACGAAAGTCTCC (((.(((....))))))	-22.6 kcal/mol	50.5 °C
GGAGGAGAAATCCTCC ((((((....))))))	-40.8 kcal/mol	54.4 °C
GGAGGCGAAAGCCATCC ((((((....))).)))	-14.7 kcal/mol	49.4 °C
GGAGGCGAAAGCCCTCC ((((((....))).)))	-18.1 kcal/mol	61.1 °C
GGAGGCGAAAGCCGATCC ((((((....)))..)))	-9.71 kcal/mol	51.8 °C
GGAGGCGAAAGCCGTCC ((((((....))).)))	-9.55 kcal/mol	52.9 °C
GGAGGCGAAAGCCTGTCC ((((((....)))..)))	-8.31 kcal/mol	38 °C
GGAGGCGAAAGCCTTCC ((((((....))).)))	-13.5 kcal/mol	57.9 °C
GGAGGCGGAAACACCTCC (((((.(....).)))))	-39.4 kcal/mol	50.1 °C
GGAGGCGGAAACGCCCCC ((.((((....)))).))	-14.8 kcal/mol	56.4 °C
GGAGGGACGAAAGTCTCC (((..(((....))))))	-13.4 kcal/mol	39.2 °C

Sequence	folding enthalpy [1]	Tm [2]
GGAGGGCGAAAGCCGTCC (((.(((....))).)))	-21 kcal/mol	67 °C
GGAGGGGCGAAAGCCTCC (((..(((....))))))	-13.4 kcal/mol	44.8 °C
GGAGGGGGAAACCCTTCC (((.(((....))).)))	-25.7 kcal/mol	49.2 °C
GGAGGGGGAAACTCCTCC (((((.(....).)))))	-32.6 kcal/mol	53.8 °C
GGAGGTCGAAAGACTCC (((.(((....))))))	-21.3 kcal/mol	51.1 °C
GGAGGTGAAAACCTCC ((((((....))))))	-33.8 kcal/mol	66.2 °C
GGAGGTGGAAACGTCTCC ((((..(....)..))))	-18.4 kcal/mol	35.9 °C
GGAGTAGGAAACTACTTC (.(((((....))))).)	-29.2 kcal/mol	44.4 °C
GGAGTATCGAAAGATTCC (((..(((....))))))	-13.1 kcal/mol	26.6 °C
GGAGTCGAAAGACTGTCC ((((((....)))..)))	-12.1 kcal/mol	35.2 °C
GGAGTGGGAAACCATTCC (((.(((....))).)))	-31 kcal/mol	46 °C
GGAGTTCGAAAGAAATCC (((.(((....))).)))	-33.8 kcal/mol	49.2 °C
GGAGTTGAAAAACTCC ((((((....))))))	-36.2 kcal/mol	55.7 °C
GGAGTTGGAAACAACTTC (.(((((....))))).)	-31.1 kcal/mol	47.5 °C
GGATAATCGAAAGATTCC (((..(((....))))))	-14 kcal/mol	27.6 °C
GGATACCGAAAGGTTTCC (((.(((....))).)))	-37.6 kcal/mol	50.2 °C
GGATACGAAAGTAGTTCC ((((((....)))..)))	-9.9 kcal/mol	25 °C
GGATACGAAAGTATCC ((((((....))))))	-39.1 kcal/mol	66 °C
GGATACGAAAGTATGTCC ((((((....)))..)))	-12.5 kcal/mol	30.1 °C
GGATACGGAAACGCATCC ((((.((....)).))))	-29.1 kcal/mol	45.5 °C
GGATACGGAAACGTACCC ((.((((....)))).))	-21.1 kcal/mol	43.3 °C
GGATAGAAATATCC (((((....)))))	-17.5 kcal/mol	36 °C
